# Starred links: 1 amine or outer side, 2 acyl side, 3 side chain; linkers in the order of their positions; H or OH if unused. Positions of bridges follow the written chain, without caps; N, C: chain ends. Non-standard residues stand in square brackets, D forms with d. Residues, ends and D or L forms follow the SMILES beside them. X1 = O=C([C@H](CC1=CCC=CC1)N[*:1])[*:2]; 2Thi = N[C@@H](Cc1cccs1)C(=O)O
# Legend:
# [1] = organism: Gallus gallus; test: Vasodepressor activity in chicken; type: functional
# [2] = organism: Rattus norvegicus; test: Vasopressor activity in phenoxybenzamine-treated rat; type: functional
# Procedure, shortened: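 Phenoxybenzamine-treated rats under urethane anesthesia. Potency referenced to the USP Posterior Pituitary Reference Standard.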
# [3] = system: Rattus norvegicus; test: Antidiuretic activity in iv dosed water loaded rat; type: functional, Urine
# Procedure, shortened: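 Water-loaded rats under ethanol anesthesia, peptide given intravenously. Potency referenced to the USP Posterior Pituitary Reference Standard.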
# [4] = Oxytocic activity in isolated rat uterus strips in Mg2+-free van Dyke-Hastings solution
# [5] = Stability of the compound in phosphate buffer at pH 7.5 in presence of rat kidney homogenates; type: ADME, tissue-based; conditions: tissue homogenate
# Procedure, shortened: (§1)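 DiHPhe incubated with rat kidney or liver homogenate in phosphate buffer, pH 7.5, then checked for conversion to Phe.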
# [6] = Stability of the compound in phosphate buffer at pH 7.5 in presence of rat liver homogenates; type: ADME, tissue-based; conditions: tissue homogenate; procedure, shortened: as §1
# [7] = Stability of the compound in 0.2 M potassium phosphate buffer at pH 7.7 assessed as hydrolysis by measuring Tyr level in presence of alpha-amylase preparation; type: ADME
# [8] = Stability of the compound in 0.2 M potassium phosphate buffer at pH 7.7 assessed as hydrolysis by measuring Gly level in presence of alpha-amylase preparation; type: ADME
# [9] = Stability of the compound in 0.2 M potassium phosphate buffer at pH 7.7 assessed as hydrolysis by measuring Leu/Lys level in presence of alpha-amylase preparation; type: ADME
# [10] = Stability of the compound in 0.2 M potassium phosphate buffer at pH 7.7 assessed as hydrolysis by measuring Ile/Phe + DiHPe level in presence of alpha-amylase preparation; type: ADME
# [11] = Oxytocic activity in isolated rat uterus strips in Mg2+-free solution
# [12] = Stability of the compound in potassium phosphate buffer at pH 7 assessed as hydrolysis by measuring Phe level in presence of alpha-amylase preparation and cyclohexadiene
# [13] = Stability of the compound in potassium phosphate buffer at pH 7 assessed as hydrolysis by measuring DiHPe level in presence of alpha-amylase preparation and cyclohexadiene
# [14] = Stability of the compound in 0.2 M potassium phosphate buffer at […] assessed as hydrolysis by measuring Tyr level in presence of alpha-amylase preparation and cyclohexadiene; type: ADME
# Procedure, shortened: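 Aspergillus oryzae α-amylase preparation, 1 mg per 0.9 µmol peptide, in potassium phosphate buffer pH 7, with 1,4-cyclohexadiene (10 µL) and toluene, under N2, 37 °C, 17 h. Adjusted to pH 2.2 for amino acid analysis. Phe from a control of constituent amino acids plus enzyme subtracted to give Phe in residue 3.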
Structure (SMILES),Activity [1] [U/mg],Activity [2] [U/mg],Activity [3] [U/mg],Activity [4] [U/mg],also measured
NCCCC[C@H](NC(=O)[C@@H]1CCCN1C(=O)[C@@H]1CSSC[C@H](N)C(=O)N[C@@H](Cc2ccc(O)cc2)C(=O)N[C@@H](Cc2cccs2)C(=O)N[C@@H](CCC(N)=O)C(=O)N[C@@H](CC(N)=O)C(=O)N1)C(=O)NCC(N)=O (H-CY[2Thi]QNCPKG-NH2; disulfide 1-6),87,243,332,19,–
NCCCC[C@H](NC(=O)[C@@H]1CCCN1C(=O)[C@@H]1CSSC[C@H](N)C(=O)N[C@@H](Cc2ccc(O)cc2)C(=O)N[C@@H](CO)C(=O)N[C@@H](CCC(N)=O)C(=O)N[C@@H](CC(N)=O)C(=O)N1)C(=O)NCC(N)=O (H-CYSQNCPKG-NH2; disulfide 1-6),<0.01,<0.01,0.08,<0.01,–
N[C@@H](CC1=CCC=CC1)C(=O)O,–,–,–,–,Stability [5]: Stable; Stability [6]: Stable
CC[C@H](C)[C@@H]1NC(=O)[C@H](Cc2ccc(O)cc2)NC(=O)[C@@H](N)CSSC[C@@H](C(=O)N2CCC[C@H]2C(=O)N[C@@H](CCCCN)C(=O)NCC(N)=O)NC(=O)[C@H](CC(N)=O)NC(=O)[C@H](CCC(N)=O)NC1=O (H-CYIQNCPKG-NH2; disulfide 1-6),190,130,24,78,–
NCCCC[C@H](NC(=O)[C@@H]1CCCN1C(=O)[C@@H]1CSSC[C@H](N)C(=O)N[C@@H](Cc2ccc(O)cc2)C(=O)N[C@@H](Cc2ccccc2)C(=O)N[C@@H](CCC(N)=O)C(=O)N[C@@H](CC(N)=O)C(=O)N1)C(=O)NCC(N)=O [LYPRESSIN],40,258,212,5,Drug degradation [7]: 100 mol%; Drug degradation [8]: 73 mol%; Drug degradation [9]: 101 mol%; Drug degradation [10]: 113 mol%
CC[C@H](C)[C@@H]1NC(=O)[C@H](Cc2ccc(O)cc2)NC(=O)[C@@H](N)CSSC[C@@H](C(=O)N2CCC[C@H]2C(=O)N[C@@H](CCCNC(=N)N)C(=O)NCC(N)=O)NC(=O)[C@H](CC(N)=O)NC(=O)[C@H](CCC(N)=O)NC1=O [ARGIPRESTOCIN] (H-CYIQNCPRG-NH2; disulfide 1-6),286,243,245,114,–
NCCCC[C@H](NC(=O)[C@@H]1CCCN1C(=O)[C@@H]1CSSC[C@H](N)C(=O)N[C@@H](Cc2ccc(O)cc2)C(=O)N[C@@H](Cc2ccc(O)cc2)C(=O)N[C@@H](CCC(N)=O)C(=O)N[C@@H](CC(N)=O)C(=O)N1)C(=O)NCC(N)=O (H-CYYQNCPKG-NH2; disulfide 1-6),0.08,0.07,0.18,–,Activity [11]: <=0.01 U/mg
NCCCC[C@H](NC(=O)[C@@H]1CCCN1C(=O)[C@@H]1CSSC[C@H](N)C(=O)N[C@@H](Cc2ccc(O)cc2)C(=O)N[C@@H](CC2=CCC=CC2)C(=O)N[C@@H](CCC(N)=O)C(=O)N[C@@H](CC(N)=O)C(=O)N1)C(=O)NCC(N)=O (H-CY[X1]QNCPKG-NH2; disulfide 1-6),–,129,125,6,Drug degradation [12]: 8.7 mol%; Drug degradation [13]: 66 mol%; Drug degradation [14]: 89 mol%
N=C(N)NCCC[C@H](NC(=O)[C@@H]1CCCN1C(=O)[C@@H]1CSSC[C@H](N)C(=O)N[C@@H](Cc2ccc(O)cc2)C(=O)N[C@@H](Cc2ccccc2)C(=O)N[C@@H](CCC(N)=O)C(=O)N[C@@H](CC(N)=O)C(=O)N1)C(=O)NCC(N)=O [VASOPRESSIN],57,380,429,16,–

# From ChEMBL document CHEMBL3244368, “[3-(1,4-Cyclohexadienyl)-L-alanine,8-lysine]vasopressin: synthesis and some pharmacological properties” (J Med Chem, 1979)
